How the values were obtained:
HCC 2998 = assay: Cytotoxicity against human HCC2998 cells after 48 hrs by SRB assay; format: functional; conditions: HCC 2998, 48 h
Method in brief: (§1)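 Run at NCI: cell lines exposed 48 h to a range of concentrations, with untreated controls under identical conditions. Growth measured by sulforhodamine B staining with colorimetric read-out. Percent growth computed from test, time-zero and control absorbances. GI50, TGI and LC50 read from PG versus log10 molar concentration as the concentrations giving PG = 50, 0 and -50.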

HCT-15 = assay: Cytotoxicity against human HCT15 cells after 48 hrs by SRB assay; format: functional; conditions: HCT-15, 48 h; method in brief: as §1
SW-620 = assay: Cytotoxicity against human SW620 cells after 48 hrs by SRB assay; format: functional; conditions: SW-620, 48 h; method in brief: as §1
SF-539 = assay: Cytotoxicity against human SF539 cells after 48 hrs by SRB assay; format: functional; conditions: SF-539, 48 h; method in brief: as §1
UACC-257 = assay: Cytotoxicity against human UACC257 cells after 48 hrs by SRB assay; format: functional; conditions: UACC-257, 48 h; method in brief: as §1
UACC-62 = assay: Cytotoxicity against human UACC62 cells after 48 hrs by SRB assay; format: functional; conditions: UACC-62, 48 h; method in brief: as §1
OVCAR-3 = assay: Cytotoxicity against human OVCAR-3 cells after 48 hrs by SRB assay; format: functional; conditions: OVCAR-3, 48 h; method in brief: as §1
OVCAR-4 = assay: Cytotoxicity against human OVCAR4 cells after 48 hrs by SRB assay; format: functional; conditions: OVCAR-4, 48 h; method in brief: as §1
OVCAR-8 = assay: Cytotoxicity against human OVCAR8 cells after 48 hrs by SRB assay; format: functional; conditions: OVCAR-8, 48 h; method in brief: as §1
SK-OV-3 = assay: Cytotoxicity against human SKOV3 cells after 48 hrs by SRB assay; format: functional; conditions: SK-OV-3, 48 h; method in brief: as §1
A498 = assay: Cytotoxicity against human A498 cells after 48 hrs by SRB assay; format: functional; conditions: A498, 48 h; method in brief: as §1
CAKI-1 = assay: Cytotoxicity against human CAKI1 cells after 48 hrs by SRB assay; format: functional; conditions: CAKI-1, 48 h; method in brief: as §1
RXF 393 = assay: Cytotoxicity against human […] cells after 48 hrs by SRB assay; format: functional; conditions: RXF 393, 48 h; method in brief: as §1
TK-10 = assay: Cytotoxicity against human TK10 cells after 48 hrs by SRB assay; format: functional; conditions: TK-10, 48 h; method in brief: as §1
DU-145 = assay: Cytotoxicity against human DU145 cells after 48 hrs by SRB assay; format: functional; conditions: DU-145, 48 h; method in brief: as §1
MCF7 = assay: Cytotoxicity against human MCF7 cells after 48 hrs by SRB assay; format: functional; conditions: MCF7, 48 h; method in brief: as §1
NCI/ADR-RES = assay: Cytotoxicity against human NCI/ADR-RES cells after 48 hrs by SRB assay; format: functional; method in brief: as §1
MDA-MB-231 = assay: Cytotoxicity against human MDA-MB-231 cells after 48 hrs by SRB assay; format: functional; conditions: MDA-MB-231, 48 h; method in brief: as §1
MDA-MB-435 = assay: Cytotoxicity against human MDA-MB-435 cells after 48 hrs by SRB assay; format: functional; conditions: MDA-MB-435, 48 h; method in brief: as §1
MDA-N = assay: Cytotoxicity against human MDA-N cells after 48 hrs by SRB assay; format: functional; method in brief: as §1
T47D = assay: Cytotoxicity against human T47D cells after 48 hrs by SRB assay; format: functional; method in brief: as §1
SK-MEL-28 = assay: Cytotoxicity against human SK-MEL-28 cells after 48 hrs by SRB assay; format: functional; conditions: SK-MEL-28, 48 h; method in brief: as §1
SNB-75 = assay: Cytotoxicity against human SNB75 cells after 48 hrs by SRB assay; format: functional; conditions: SNB-75, 48 h; method in brief: as §1
SK-MEL-2 = assay: Cytotoxicity against human SK-MEL-2 cells after 48 hrs by SRB assay; format: functional; conditions: SK-MEL-2, 48 h; method in brief: as §1
Escherichia coli = assay: Induction of plasmid pBR322 DNA cleavage assessed as concentration required to cleave 50% of DNA after 24 hrs by gel electrophoresis
Method in brief: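 Supercoiled pBR322 (90% form I) diluted to 50 µg/mL (75 µM/bp) in pH 7.5 Tris 40 mM/EDTA 4 mM. Incubated 24 h at 37 °C, then run on agarose gel with ethidium bromide and viewed at 302 nm. Form I versus II+III quantified by densitometry after subtracting form II present in the control.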

RPMI-8226 = assay: Cytotoxicity against human RPMI8226 cells after 48 hrs by SRB assay; format: functional; conditions: RPMI-8226, 48 h; method in brief: as §1
A549 = assay: Cytotoxicity against human A549 cells after 48 hrs by SRB assay; format: functional; conditions: A549, 48 h; method in brief: as §1
EKVX = assay: Cytotoxicity against human EKVX cells after 48 hrs by SRB assay; format: functional; method in brief: as §1
[1] = read-out: Log LC50 (the source's name) (converted)

In the case of `CC(=O)O[C@@H]1C#C/C=C\C#CC[C@H]2C(=O)N(C(=O)OC(C)(C)C)[C@H]12`, the GI50 (HCC 2998) is reported as 34.7 µM, the CC50 (HCC 2998; [1]) is reported as > 100 µM and the TGI (HCC 2998; read-out: Log TGI (converted)) is reported as > 100 µM. For the same compound, the CC50 (HCT-15; [1]) was > 100 µM, the TGI (HCT-15; read-out: Log TGI (converted)) was > 100 µM and the GI50 (HCT-15; read-out: pGI50 (converted)) was 40.7 µM. For the same compound, the GI50 (SW-620) was 13.5 µM, the CC50 (SW-620; [1]) was > 100 µM and the TGI (SW-620; read-out: Log TGI (converted)) was > 100 µM. The GI50 (SF-539) was 0.724 µM, the CC50 (SF-539; [1]) was 25.7 µM and the TGI (SF-539; read-out: Log TGI (converted)) was 5.37 µM. For the same compound, the CC50 (UACC-257; [1]) was > 100 µM, the TGI (UACC-257; read-out: Log TGI (converted)) was > 100 µM and the GI50 (UACC-257; read-out: pGI50 (converted)) was 18.2 µM. The GI50 (UACC-62) was 21.4 µM, the CC50 (UACC-62; [1]) was > 100 µM and the TGI (UACC-62; read-out: Log TGI (converted)) was > 100 µM. The GI50 (OVCAR-3) was 61.7 µM, the CC50 (OVCAR-3; [1]) was > 100 µM and the TGI (OVCAR-3; read-out: Log TGI (converted)) was > 100 µM. For the same compound, the GI50 (OVCAR-4) was > 100 µM, the CC50 (OVCAR-4; [1]) was > 100 µM and the TGI (OVCAR-4; read-out: Log TGI (converted)) was > 100 µM. For the same compound, the GI50 (OVCAR-8) was 14.5 µM, the CC50 (OVCAR-8; [1]) was > 100 µM and the TGI (OVCAR-8; read-out: Log TGI (converted)) was 89.1 µM. For the same compound, the GI50 (SK-OV-3) was 87.1 µM, the CC50 (SK-OV-3; [1]) was > 100 µM and the TGI (SK-OV-3; read-out: Log TGI (converted)) was > 100 µM. The GI50 (A498) was 17 µM, the CC50 (A498; [1]) was > 100 µM and the TGI (A498; read-out: Log TGI (converted)) was 97.7 µM. For the same compound, the GI50 (CAKI-1) was 0.355 µM, the CC50 (CAKI-1; [1]) was 60.3 µM and the TGI (CAKI-1; read-out: Log TGI (converted)) was 6.46 µM. For the same compound, the GI50 (RXF 393) was 20.4 µM, the CC50 (RXF 393; [1]) was > 100 µM and the TGI (RXF 393; read-out: Log TGI (converted)) was 69.2 µM. For the same compound, the GI50 (TK-10) was 35.5 µM, the CC50 (TK-10; [1]) was > 100 µM and the TGI (TK-10; read-out: Log TGI (converted)) was > 100 µM. For the same compound, the GI50 (DU-145) was 16.2 µM, the CC50 (DU-145; [1]) was > 100 µM and the TGI (DU-145; read-out: Log TGI (converted)) was 56.2 µM. For the same compound, the GI50 (MCF7) was 1.1 µM, the CC50 (MCF7; [1]) was > 100 µM and the TGI (MCF7; read-out: Log TGI (converted)) was > 100 µM. For the same compound, the GI50 (NCI/ADR-RES) was 28.8 µM, the CC50 (NCI/ADR-RES; [1]) was > 100 µM and the TGI (NCI/ADR-RES; read-out: Log TGI (converted)) was > 100 µM. The GI50 (MDA-MB-231) was > 100 µM, the CC50 (MDA-MB-231; [1]) was > 100 µM and the TGI (MDA-MB-231; read-out: Log TGI (converted)) was > 100 µM. The GI50 (MDA-MB-435) was > 100 µM, the CC50 (MDA-MB-435; [1]) was > 100 µM and the TGI (MDA-MB-435; read-out: Log TGI (converted)) was > 100 µM. For the same compound, the GI50 (MDA-N) was 87.1 µM, the CC50 (MDA-N; [1]) was > 100 µM and the TGI (MDA-N; read-out: Log TGI (converted)) was > 100 µM. The GI50 (T47D) was 100 µM, the CC50 (T47D; [1]) was > 100 µM and the TGI (T47D; read-out: Log TGI (converted)) was > 100 µM. The GI50 (SK-MEL-28) was 87.1 µM, the CC50 (SK-MEL-28; [1]) was > 100 µM and the TGI (SK-MEL-28; read-out: Log TGI (converted)) was > 100 µM. For the same compound, the GI50 (SNB-75) was 38 µM, the CC50 (SNB-75; [1]) was > 100 µM and the TGI (SNB-75; read-out: Log TGI (converted)) was > 100 µM. For the same compound, the GI50 (SK-MEL-2) was 47.9 µM, the CC50 (SK-MEL-2; [1]) was > 100 µM and the TGI (SK-MEL-2; read-out: Log TGI (converted)) was > 100 µM. The CS50 (Escherichia coli) was 40 µM, the GI50 (RPMI-8226) was 17.8 µM and the CC50 (RPMI-8226; [1]) was > 100 µM. The TGI (RPMI-8226; read-out: Log TGI (converted)) was > 100 µM, the GI50 (A549) was 28.2 µM and the CC50 (A549; [1]) was > 100 µM. The TGI (A549; read-out: Log TGI (converted)) was > 100 µM, the GI50 (EKVX) was > 100 µM and the CC50 (EKVX; [1]) was > 100 µM. The TGI (EKVX; read-out: Log TGI (converted)) was > 100 µM.
